# Results reported in ChEMBL document CHEMBL1130197, “Preparation, characterization, DNA binding, and in vitro cytotoxicity of the enantiomers of the platinum(II) complexes N-methyl-, N-ethyl- and N,N-dimethyl-(R)- and -(S)-3-aminohexahydroazepinedichloroplatinum(II)” (1997).
# Key:
# Format in all cases: functional
# [1] = tested on: PC-9; assay: Concentration to inhibit growth of PC9 cell lines; details: Homo sapiens
# Outline: (§1)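 Human tumor lines grown as monolayers in RPMI 1640 with 10% FCS plus penicillin/streptomycin, at 37 °C under 7.5% CO₂, 5% O₂, 85% N₂. Cells were seeded at 5000 per well and left 24 h, then exposed for 96 h at 37 °C to complexes (saline-dissolved, final 0–200 μM). Viability was read by MTT (570 nm) or SRB (570 nm) against untreated controls, with 4 or 6 replicates. IC50 was taken from dose–response curves.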
# [2] = tested on: BL13/0; assay: Concentration to inhibit growth of BL13/0 cell lines; details: Homo sapiens; outline: as §1
# [3] = Concentration to inhibit growth of PC9-cisR cell lines; details: Homo sapiens; PC-9; outline: as §1
# [4] = tested on: DU-145; assay: Concentration to inhibit growth of DU145 cell lines; details: Homo sapiens; outline: as §1
Substance,Mean IC50 [1],Mean IC50 [4],Mean IC50 [2],Mean IC50 [3]
"8,8-Platinumdichloro-7,7-dimethyl-(6S)-1,7-diazoniabicyclo[4.2.1]nonane",11.8 µM,11.5 µM,10.2 µM,28.7 µM
CISPLATIN,1.4 µM,1.8 µM,1.9 µM,11.7 µM
"8,8-platinumdichloro-(6R)-1,7-diazoniabicyclo[4.2.1]nonane",5.9 µM,2.9 µM,1.3 µM,16 µM
"8,8-Platinumdichloro-7,7-dimethyl-(6R)-1,7-diazoniabicyclo[4.2.1]nonane",13.5 µM,7.3 µM,7.7 µM,29.3 µM

# The next lines start with results.
Mean IC50 [1],Mean IC50 [4],Substance,Mean IC50 [2],Mean IC50 [3]
13.7 µM,10.1 µM,"8,8-Platinumdichloro-7-methyl-(6S)-1,7-diazoniabicyclo[4.2.1]nonane",11.7 µM,38.3 µM
20 µM,9.5 µM,"8,8-Platinumdichloro-7-ethyl-(6R)-1,7-diazoniabicyclo[4.2.1]nonane",7.4 µM,44 µM
31 µM,21.3 µM,"8,8-Platinum dichloro-7-ethyl-(6S)-1,7-diazoniabicyclo[4.2.1]nonane",19 µM,79.7 µM
